Experimental data: PMC5698725 (Chemistry (Weinheim an Der Bergstrasse, Germany), 2017)

Key:
Hydrolytic stability = assay type: physicochemical
In short: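 Test compound stirred for 24 hours in buffers: pH 2.0 and pH 4.5 citrate, pH 6.5 and pH 7.4 phosphate-buffered saline, pH 8.0 sodium borate. Hydrolytic stability is expressed as percent test compound recovered at 24 h.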

[1] = High-throughput metabolic stability assay, human liver microsomes; assay type: in vitro ADME; settings: predicted from in vitro metabolic stability
In short: (§1)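 Predicted hepatic metabolic clearance from a high-throughput metabolic stability assay. Systems: pooled human, rat or mouse liver microsomes, or freshly harvested rat hepatocytes. Output is predicted blood clearance (CLb) in L h−1 kg−1.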

[2] = High-throughput metabolic stability assay, rat liver microsomes; assay type: in vitro ADME; settings: predicted from in vitro metabolic stability
In short: as §1

[3] = High-throughput metabolic stability assay, mouse liver microsomes; assay type: in vitro ADME; settings: predicted from in vitro metabolic stability
In short: as §1

[4] = test system: freshly harvested rat hepatocytes (rHep); assay: High-throughput metabolic stability assay, rat hepatocytes; assay type: in vitro ADME; settings: predicted from in vitro metabolic stability
In short: as §1

[5] = Bidirectional Caco2 permeability assay; assay type: in vitro ADME; settings: human, Caco-2
Caco2 = assay: Bidirectional Caco2 permeability assay; assay type: in vitro ADME; settings: Caco2, P app B–A/P app A–B

In the case of N=S(=O)(c1ccccc1)N1CCCCC1 (stereo not shown) [2 a, 1 ‐(S‐Phenylsulfonimidoyl)piperidine], the “Recovered test compound (hydrolytic stability)” value (Hydrolytic stability; all tested pH values (2.0–8.0), 24 hours with stirring) is reported as 100%, the recovery at 24 h (Hydrolytic stability; citrate buffer, pH 2) is reported as 100% and the recovery at 24 h (Hydrolytic stability; citrate buffer, pH 4.5) is reported as 100%. For the same compound, the recovery at 24 h (Hydrolytic stability; phosphate-buffered saline, pH 6.5) was 100%, the recovery at 24 h (Hydrolytic stability; phosphate-buffered saline, pH 7.4) was 100% and the recovery at 24 h (Hydrolytic stability; sodium borate buffer, pH 8) was 100%. The “CLb hLMs (predicted blood clearance)” value [1] was 0.67 mL/min/kg, the “CLb rLMs (predicted blood clearance)” value [2] was 50 mL/min/kg and the “CLb mLMs (predicted blood clearance)” value [3] was 18.3 mL/min/kg. The “CLb rHep (predicted blood clearance)” value [4] was 60 mL/min/kg, the Papp A→B [5] was 37.8 ×10⁻⁶ cm/s and the efflux ratio [5] was 0.59. For the same compound, the efflux ratio (Caco2) was “no evidence of efflux”.
